Compound activity deposited in PubChem by several laboratories.
Most compounds without a hit are left out; they make up all but 1.3% or so of the library.
Furin inh: inhibitors of human furin; purified furin, fluorogenic substrate cleavage; inhibition, % at 20 µM or 30 µM; 220,000 compounds, 0.061% hits; in the data active means inhibition above about 25%
Target sequence (P09958 108-714 limits assumed): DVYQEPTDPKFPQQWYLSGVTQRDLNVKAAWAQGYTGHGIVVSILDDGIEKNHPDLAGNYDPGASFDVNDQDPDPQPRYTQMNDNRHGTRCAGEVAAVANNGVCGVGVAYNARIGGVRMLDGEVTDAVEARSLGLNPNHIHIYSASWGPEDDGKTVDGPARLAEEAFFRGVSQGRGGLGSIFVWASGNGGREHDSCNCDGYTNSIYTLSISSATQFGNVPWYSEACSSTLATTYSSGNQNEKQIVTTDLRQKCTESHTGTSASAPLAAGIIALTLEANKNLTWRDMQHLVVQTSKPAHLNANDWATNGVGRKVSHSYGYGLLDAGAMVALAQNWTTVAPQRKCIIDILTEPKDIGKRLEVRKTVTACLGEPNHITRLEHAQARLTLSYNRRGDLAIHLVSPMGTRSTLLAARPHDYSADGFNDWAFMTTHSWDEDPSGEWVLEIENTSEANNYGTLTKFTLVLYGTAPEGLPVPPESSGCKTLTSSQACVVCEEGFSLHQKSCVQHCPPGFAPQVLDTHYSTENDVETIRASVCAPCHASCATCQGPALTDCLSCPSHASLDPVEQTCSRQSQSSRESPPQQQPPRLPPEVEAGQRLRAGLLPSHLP
JMJD2C inh: human JMJD2C demethylase inhibition; GST-JMJD2C(1-420) H3K9me3 demethylation, DELFIA europium; 330,000 compounds, 0.069% hits; AID 2099; inhibition, % at 2.35 µM;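 active means more than half of a compound's replicate wells show inhibition beyond 50%, single wells judged on their own value; inconclusive means some, but no more than half, of replicates pass 50% inhibition; inactive means no replicate passes 50% inhibition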;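 further: signal counts dimethyl H3K9 product captured on neutravidin plate; 0% = median of DMSO wells and 100% = 0.3 times that DMSO median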
NR2E3 ag-1: NR2E3 (human) agonism; Q9Y5X4; GST-NR2E3/biotin-RetCOR TR-FRET, 1536-well; inhibition of corepressor binding, % at 4.78 µM; 320,000 compounds, 0.12% hits;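 active means percent inhibition above the cutoff of mean plus 3 SD of all tested compounds, set per screening campaign, cut at about 20% in these data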;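 further: 0% = DMSO wells and 100% = biotin wells as full block of FRET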
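system = GST-tagged NR2E3 plus biotinylated RetCOR corepressor | input = 1.35 nM GST-NR2E3 | also added = 7 nM biotin-RetCOR | schedule = 5 h incubation at 4 °C | measured by = TR-FRET with europium anti-GST and streptavidin-D2, 340 nm excitation | read-out = percent loss of FRET ratio relative to control wells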
NR2E3 ag-2: human photoreceptor-specific nuclear receptor agonism; Q9Y5X4; CHO-S Gal4-NCOR/VP16-NR2E3 two-hybrid, luciferase; inhibition of corepressor binding, % at 3.98 µM; 360,000 compounds, 0.35% hits; AID 602229;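 active means inhibition above the mean of all tested compounds plus 3 SD, cut at about 70% in these data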;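 further: 0% = DMSO with NR2E3 transfected cells and 100% = cells lacking NR2E3 construct; higher means lower luciferase signal from less NR2E3 corepressor binding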
EP2 mod: EP2 receptor (human) modulation; EP2-expressing cells, cAMP HTRF FRET, PGE2 co-stimulation; AID 940; induction, % at 25 µM; 260,000 compounds, 0.83% hits;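 active means compounds whose cAMP rise, as percent of the full-agonist control response, exceeds 60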;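 further: rat C6 glioma line stably carrying human EP2 under a CMV promoter; the protocol text gives 20 µM as final concentration; 100% = response of wells given 1 µM PGE2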
PGE2 EP2 inh: EP2 receptor (human) inhibition; C6 glioma cells expressing human EP2, cAMP TR-FRET; cells stimulated with saturating PGE2; 260,000 compounds, 0.52% hits; inhibition, % at 25 µM; P43116;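 active means percent inhibition above 40 after rounding to a whole number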;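 further: rat C6 glioma host cells with rolipram phosphodiesterase inhibitor present; the protocol text gives 20 µM as final concentration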
* hit, by the source's call; ? = inconclusive; · = not tested or not shown; ! = a repeat was not active.

SMILES	Furin inh	JMJD2C inh	NR2E3 ag-1	NR2E3 ag-2	EP2 mod	PGE2 EP2 inh
CCC(Oc1ccccc1F)C(=O)N1CCC(C(C)=O)(c2ccccc2)CC1 (centres undefined)	·	·	·	·	6.1	6.2
CN1C(=O)C(Cc2ccsc2)C(=O)N(C)C1=O	-16.2	73.9*	1.3	11.7	4.7	18.1
C[C@@]12C[C@@H](c3ccoc3)OC(=O)[C@@H]1CC[C@]1(C)C2[C@H]2C=C[C@]1(O)C(=O)O2 (some centres undefined)	·	·	·	·	13.6	10.0
C=C(C)c1ccccc1 (tested in a mixture with another compound)	·	·	·	·	9.7	55.3*
COc1cc2c(ccc3c4cc(OC)c(OC)cc4c[n+](C)c23)cc1O	·	·	·	4.4	·	·
CCC(N)C(O)c1ccc(O)c(O)c1 (centres undefined)	·	·	·	·	74.2*	11.6
CCN1CC2(C)CC[C@H](OC)[C@]34C2[C@H](O)C2(OCO[C@@]25C[C@H](OC)[C@H]2C[C@]3(O)C5[C@H]2O)C14	·	·	·	·	-3.7	9.1
CC1(C)C(C(=O)N2CCN(c3ccc(Cl)cc3)CC2)C1(C)C	·	3.1	-2.7	-6.2	·	·
Cc1nnc(SCc2nc3ccccc3c(=O)n2-c2ccccc2Cl)n1N	26.4*	2.6	0.3	6.0	0.9	12.6
CCCCn1c(=O)c(C(=O)NCc2ccncc2)c(O)c2ccccc21	-17.6	-8.9	0.3	-4.3	62.5*	17.2
Cc1cccc(C2=NCC(=O)Nc3sc4c(c32)CCCC4)c1	·	·	·	·	8.9	4.9
CN(C)CCN(C)C(=O)Cc1csc(-c2ccccc2F)n1	·	·	·	·	-4.8	5.1
CCCN1CCc2cccc3c2[C@H]1Cc1ccc(O)c(O)c1-3	·	-35.8	3.3	14.2	40.2	43.3*!
CCN1CCN(c2ccc([N+](=O)[O-])cc2C=C2C(=O)NC(=O)NC2=O)CC1	-8.5	56.8*	-1.0	-24.3	23.2	7.5
COc1cc(O)c(C(=O)O)c(-c2cc(O)c(O)cc2C)c1	-2.0	-14.0	-0.9	-37.5	23.1	76.6*
CCCc1nc2ccccc2c(=O)n1-c1ccc(Cl)cc1	·	·	·	·	25.1	10.5
O=c1oc2ccccc2c(O)c1C(c1ccc([N+](=O)[O-])cc1)c1c(O)c2ccccc2oc1=O	-4.4	62.8	·	10.4	8.9	8.6
O=C(c1ccncc1)N1CCN(C2C3CC4CC(C3)CC2C4)CC1 (centres undefined)	·	·	·	·	-0.8	4.4
C=CCn1c(O)c(/C=N/NC(=O)c2ccncc2)c(=O)[nH]c1=O	36.4*	-39.3	3.5	-8.9	-2.4	1.6
C[C@]12CC[C@H](O[C@@H]3O[C@H](CO)[C@@H](O)[C@H](O)[C@H]3O)C[C@@H]1CC[C@@H]1[C@@H]2CC[C@]2(C)[C@@H](C3=CCOC3=O)CC[C@@]12O	·	·	·	·	-1.9	53.1*
CN(Cc1ccccc1)C(=O)CN1CCCC1=O	·	-6.4	3.2	12.8	·	·
COC(=O)[C@@H]1c2cc3c(c(O)c2[C@@H](O)C[C@]1(C)O)C(=O)c1c(O)cc2c(c1C3=O)O[C@H]1O[C@]2(C)[C@@H](O)[C@H](N(C)C)[C@H]1O	·	·	·	·	19.0	48.7*
CC(Cc1ccccc1)NCc1ccccc1O (centres undefined)	2.3	0.9	-0.9	8.5	4.6	3.6
Cn1ccnc1C1(O)CC2CCC(C1)N2CC(=O)Nc1ccc2c(c1)OCO2 (centres undefined)	·	·	·	·	-26.8	·
C[C@H]1CCC/C=C/C2C[C@H](O)CC2[C@H](O)/C=C/C(=O)O1 (some centres undefined)	-14.2	-4.4	-0.5	95.9*	16.1	16.7
SMILES	Furin inh	JMJD2C inh	NR2E3 ag-1	NR2E3 ag-2	EP2 mod	PGE2 EP2 inh
O=[As](O)(O)c1ccc(Cc2ccc([As](=O)(O)O)cc2)cc1	·	·	·	·	-36.9	92.7*
CC(C)[C@H]1CN(Cc2ccco2)CCN1C(=O)Cc1nn(C(C)C)c(=O)c2ccccc12	·	·	·	·	-16.9	·
CC1(C)C[C@H]2C=C(C=O)[C@]3(C=O)C[C@]3(C)[C@H]2C1	-10.7	-10.0	3.3	18.1	-34.4	88.3*
C=C(c1ccccc1)P(=O)(O)O	-5.1	1.3	-1.2	3.2	12.1	8.3
C#CCOc1cccc(CN2C3CCC2CC(O)(c2ccc(F)cc2)C3)c1 (centres undefined)	·	·	·	·	-28.1	4.4
COc1cc2c(cc1OC)[C@]13CC[N@+]4(C)CC5=CCO[C@@H]6CC(=O)N2[C@@H]1[C@@H]6[C@@H]5C[C@]34O	·	·	·	·	27.4	41.5*
CCCC[C@@H](C)C[C@@H](C)C(=O)N(C)[C@@H](CC(C)C)C(=O)N[C@H](C(=O)N(C)[C@H](C(=O)N1C[C@@H](O)C[C@H]1C(=O)N1C(=O)C=C[C@@H]1C)C(C)C)C(C)OC(C)=O (some centres undefined)	·	·	·	81.8*	·	·
CN1CCN(CC(C)(C)CN2C3CCC2CC(O)(c2ccccc2F)C3)CC1 (centres undefined)	·	·	·	·	-21.2	-0.1
CC1(C)[C@@H]2CC[C@@]1(C)CN(CCC[N+](C)(C)C)C2	·	·	·	·	14.3	41.3*
COc1cccc2c1C(=O)c1c(O)c3c(c(O)c1C2=O)C[C@](O)(/C(C)=N/O)C[C@@H]3O[C@@H]1C[C@H](N)[C@@H](O)[C@H](C)O1	·	·	·	·	8.2	45.9*
CCc1cccc2c(CC(=O)N(C)CCN(C)C)c(C)[nH]c12	·	·	·	·	-3.1	3.4
O=C(N/N=C/c1c(O)n(Cc2ccccc2)c(=O)[nH]c1=O)c1ccncc1	2.6	9.6	-3.9	5.7	16.2	3.8
CCCOc1c(CN2C3CCC2CC(O)(c2ccc(F)cc2)C3)cccc1OC (centres undefined)	·	·	·	·	-26.0	7.4
C[C@]12CC[C@@H]3c4ccc(O)c(O)c4CC[C@H]3[C@@H]1CC[C@@H]2O	·	?	-0.1	-23.2	-23.7	89.0*
O=C1CC2(CCNCC2)Oc2ccc(F)cc21	·	·	·	·	-46.2	5.8
CN1C(=O)C(Cc2ccccc2)C(=O)N(C)C1=O	·	·	·	-6.1	·	·
CCOC(=O)N1CCC(NC(=O)CCc2nc(C3=CCN(C)CC3)no2)CC1	-28.0	52.8*	10.2	10.3	37.3	6.9
